Measurements from different studies.
Lines come from different studies, so protocols differ.
Effect on: metabolic stability

Structure (SMILES)	species	sample	concentration	time	pH	endpoint	result
O=C(Nc1ccc(N2C(=O)c3cccc(Cl)c3C2=O)c(Cl)c1)c1ncccc1Cl	rat	liver microsomes	1 µM		pH 7.4	scaled CLint	39.9 mL/min/kg
CC(F)(F)CN1Cc2cc(C(F)(F)F)ncc2C2=CN=C(NCc3c(F)ccc4c3CCO4)N3C=NC(C1=O)C23 (stereo not drawn)	rat	liver microsomes	100 µM	30 min		scaled CLint	16.6 mL/min/kg
C[C@H](C(=O)NC1Cc2ccccc2C1)c1ccccc1	rat	liver microsomes	1 µM			microsomal CLint	> 200 µL/min/mg
COc1ccc(-c2nc3ccccn3c2N(C)c2ccc(F)cc2)nc1	rat	hepatocytes				hepatocyte CLint	> 300 µL/min/10⁶ cells
CC(C)N1Cc2cc(C(F)(F)F)ncc2C2=CN=C(NCc3c(F)ccc4c3CCO4)N3C=NC(C1=O)C23 (stereo not drawn)	rat	liver microsomes	100 µM	30 min		scaled CLint	18.9 mL/min/kg
c1ccc(-c2nc3n(c2-c2ccncc2)CCC3)nc1	rat	hepatocytes				hepatocyte CLint	4.8 µL/min/10⁶ cells
O=c1ccc2ccc(O)cc2o1	rat	liver S9	2 µM		pH 7.4	scaled CLint	787 mL/min/kg
CC(=O)c1cccc(OCc2cc(C(=O)N(C)[C@@H](C)c3ccccn3)no2)c1	rat	liver microsomes				scaled CLint	770 mL/min/kg
COc1ccc(-c2nc3ccc(OC)cn3c2N(C)c2ccc(F)cc2)nc1	rat	hepatocytes				hepatocyte CLint	> 300 µL/min/10⁶ cells
Cc1cccnc1C(=O)Nc1ccc(N2C(=O)c3cccc(Cl)c3C2=O)c(Cl)c1	rat	liver microsomes	1 µM		pH 7.4	scaled CLint	95.9 mL/min/kg
COc1ccc(-c2nc3ccc(OC)cn3c2Nc2ccc(F)cc2)nc1	rat	hepatocytes				hepatocyte CLint	76 µL/min/10⁶ cells
CS(=O)(=O)c1ccc(-c2cnc(N)c(-c3ccc(C(F)(F)F)nc3)c2)cc1	male rat	liver microsomes	1 µM			microsomal CLint	< 11.6 µL/min/mg
C[C@H](C(=O)NC1Cc2ccccc2C1)c1ccc(F)cc1	rat	liver microsomes	1 µM			microsomal CLint	> 200 µL/min/mg
CCOc1c(O)cc(Br)c2c1CN1CCc3cc(OCC(F)F)c(O)cc3[C@@H]1C2	rat	liver S9	2 µM		pH 7.4	scaled CLint	902 mL/min/kg
O=c1[nH]c(=S)n(Cc2ccc(Cl)cc2CNCC(F)(F)F)c2cc[nH]c12	rat	hepatocytes				hepatocyte CLint	30 µL/min/10⁶ cells
